Results pooled from the literature.
AVPR1A: Vasopressin V1a receptor (AVPR1A, Homo sapiens, UniProt P37288)
PTGS2: Prostaglandin G/H synthase 2 (PTGS2, Ovis aries, UniProt P79208)
GSK3B: Glycogen synthase kinase-3 beta (GSK3B, Homo sapiens, UniProt P49841)

SMILES	target	test	test system	setting	inhibition
Oc1cccc(Nc2nc(-c3ccc(F)cc3F)cs2)c1	AVPR1A	cell-free assay	–	10 µM	1.2%
O=c1c(O)c(-c2ccc(O)cc2)oc2cc(O)cc(O)c12	PTGS2	enzyme activity, inhibitor, absorbance	–	50 µM	52.2%
CC(=O)c1nn(CC(=O)N2C[C@H](F)C[C@H]2C(=O)Nc2cccc(Br)n2)c2ccc(-c3cnc(C)nc3)cc12	Cathepsin G (CTSG, Homo sapiens, UniProt P08311)	enzyme activity, inhibitor	–	10 µM	0.4%
CCN1CCN(Cc2ccc(NC(=O)c3ccc(C)c(/C=C/c4cnc5[nH]ccc5c4OC)c3)cc2C(F)(F)F)CC1	Mitogen-activated protein kinase kinase kinase 5 (MAP3K5, Homo sapiens, UniProt Q99683)	target engagement in cells, inhibitor, chemoproteomics	A-375	50 nM	-33.8%
O=C(C1CCCCC1)N1CC(=O)N2CCc3ccccc3C2C1 (centres unmarked)	GSK3B	enzyme activity, inhibitor, ADP detection	–	100 µM	8.2%
O=C1N=C(N2CCCCN2)S/C1=C\c1ccc(F)cc1O	AVPR1A	ligand displacement, radioligand	–	10 µM	< 10%
C[C@@H]1CN(c2c(F)c(N)c3c(=O)c(C(=O)O)cn(C4CC4)c3c2F)C[C@H](C)N1	GSK3B	enzyme activity, inhibitor, ADP detection	–	100 µM	14%
O=c1c(O[C@@H]2O[C@H](CO)[C@@H](O)[C@H](O)[C@H]2O)c(-c2ccc(O)cc2)oc2cc(O[C@@H]3O[C@H](CO)[C@@H](O)[C@H](O)[C@H]3O)cc(O)c12	PTGS2	enzyme activity, inhibitor, absorbance	–	50 µM	54.8%
COC(=O)C1=C(C#N)NC(C)=C(C(=O)OC(C)C)C1c1cccc([N+](=O)[O-])c1 (centres unmarked)	GSK3B	enzyme activity, inhibitor, ADP detection	–	100 µM	25.3%
COc1cc(NC(C)=O)c(Cl)cc1C(=O)Nc1nccs1	AVPR1A	cell-free assay	–	10 µM	-0.8%
CC/C(=N\NC(=O)NCc1cccc(O)c1)c1ccc(O)c(C)c1O	[Pyruvate dehydrogenase (acetyl-transferring)] kinase isozyme 2, mitochondrial (PDK2, Homo sapiens, UniProt Q15119)	enzyme activity, inhibitor	–	0.1 µM	-2.1%
CN(C)C1CCN(CC#Cc2nn(C3CCCC3)c3nc(NCc4ccccc4)ncc23)C1 (centres unmarked)	Protein-tyrosine kinase 6 (PTK6, Homo sapiens, UniProt Q13882)	enzyme activity, inhibitor, FRET	–	10 µM	6%
Cc1c(C(N)=O)cc([N+](=O)[O-])cc1[N+](=O)[O-]	GSK3B	enzyme activity, inhibitor, ADP detection	–	100 µM	17.1%
CCN(CC)c1ccc(C2=NNC(=O)CC2C)cc1[N+](=O)[O-] (centres unmarked)	High affinity cGMP-specific 3',5'-cyclic phosphodiesterase 9A (PDE9A, Homo sapiens, UniProt O76083)	enzyme activity, inhibitor	–	0.1 µM	2%
Ic1cccc2cnccc12	Protein mono-ADP-ribosyltransferase TIPARP (TIPARP, Homo sapiens, UniProt Q7Z3E1)	enzyme activity, inhibitor	–	10 µM	2%
NC(=O)N/N=C/c1ccc([N+](=O)[O-])o1	GSK3B	enzyme activity, inhibitor, ADP detection	–	100 µM	31%
O=C(c1ccc(Cl)cc1)N(Cc1ccccc1)C1CCCCC1	Motilin receptor (MLNR, Homo sapiens, UniProt O43193)	cell-free assay	–	10 µM	18.7%
O=c1c(O[C@@H]2O[C@H](CO)[C@@H](O)[C@H](O)[C@H]2O)c(-c2ccc(O)cc2)oc2cc(O)cc(O)c12	PTGS2	enzyme activity, inhibitor, absorbance	–	50 µM	55.1%
O=C(CSc1nc2nccnc2c(=O)n1CCc1ccccc1)Nc1nccs1	Phosphatidylinositol 4-kinase type 2-beta (PI4K2B, Homo sapiens, UniProt Q8TCG2)	enzyme activity, inhibitor	–	10 µM	-11%
O=c1c(-c2ccc(O)cc2)coc2cc(O)ccc12	GSK3B	enzyme activity, inhibitor, ADP detection	–	100 µM	59.2%
